The source made the active and inactive calls. The calls are words filed in the database; no cut-off is given here.
How the values were obtained:
[1] = test system: HeLa; assay: Antiproliferative activity against BRCA1 deficient human HeLa cells; type: functional
Procedure, shortened: (§1)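 Antiproliferation in HeLa cells, BRCA1-deficient and BRCA wild-type lines. Read-out is CC50 in nM. Values are means of at least two experiments.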

[2] = biological target: Poly [ADP-ribose] polymerase 1 (Homo sapiens, UniProt P09874)
[3] = test system: HeLa; assay: Antiproliferative activity against BRCA1 expressing human HeLa cells; type: functional; procedure, shortened: as §1
[4] = Intrinsic clearance in rat liver microsomes; type: ADME, Microsome
[5] = Oral bioavailability in rat; type: ADME, organism-based; settings: in vivo
[6] = test system: HeLa; assay: Selectivity for BRCA1 deficient human HeLa cells over BRCA1 expressing HeLa cells; type: functional
[7] = Drug excretion in iv dosed rat urine after 72 hrs; type: ADME, organism-based; settings: read-out: Activity
[8] = Drug excretion in iv dosed rat bile after 72 hrs; type: ADME, organism-based; settings: read-out: Activity
[9] = Intrinsic clearance in human liver microsomes; type: ADME, Microsome
[10] = Clearance in rat; type: ADME, organism-based; settings: in vivo
[11] = biological target: CYP3A4 (Homo sapiens, UniProt P08684); assay: Inhibition of CYP3A4 at 10 uM; type: ADME
[12] = biological target: Voltage-gated inwardly rectifying potassium channel KCNH2 (Homo sapiens, UniProt Q12809); assay: Inhibition of human ERG
[13] = Induction of CYP450 at 10 uM relative to refampicin; type: ADME
[14] = Drug excretion in iv dosed rat urine after 24 hrs; type: ADME, organism-based; settings: read-out: Activity
[15] = Half life in rat; type: ADME, organism-based; settings: in vivo
[16] = Volume of distribution at steady state in rat; type: ADME, organism-based; settings: in vivo, read-out: Vdss
[17] = test system: HeLa; assay: Antiproliferative activity against BRCA1 deficient human HeLa cells at 5 uM; type: functional, cell-based
[18] = biological target: CYP2D6 (Homo sapiens, UniProt P10635); assay: Inhibition of CYP2D6 at 10 uM; type: ADME
CYP2D6, sequence (P10635 whole entry): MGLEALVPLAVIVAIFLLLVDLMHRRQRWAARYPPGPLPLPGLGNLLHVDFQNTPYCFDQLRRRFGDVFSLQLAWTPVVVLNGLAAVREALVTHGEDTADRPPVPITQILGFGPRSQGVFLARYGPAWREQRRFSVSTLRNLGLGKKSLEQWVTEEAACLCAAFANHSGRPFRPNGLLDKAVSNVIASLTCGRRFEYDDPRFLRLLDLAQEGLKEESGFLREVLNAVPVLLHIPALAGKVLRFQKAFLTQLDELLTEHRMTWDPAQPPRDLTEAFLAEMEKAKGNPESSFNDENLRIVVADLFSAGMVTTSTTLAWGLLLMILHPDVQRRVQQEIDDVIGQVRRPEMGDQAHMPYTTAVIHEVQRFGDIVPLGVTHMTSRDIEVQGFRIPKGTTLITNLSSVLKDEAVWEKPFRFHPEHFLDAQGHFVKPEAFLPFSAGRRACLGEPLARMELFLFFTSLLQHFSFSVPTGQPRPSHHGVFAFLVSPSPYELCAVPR

Poly [ADP-ribose] polymerase 1, sequence (P09874 whole entry): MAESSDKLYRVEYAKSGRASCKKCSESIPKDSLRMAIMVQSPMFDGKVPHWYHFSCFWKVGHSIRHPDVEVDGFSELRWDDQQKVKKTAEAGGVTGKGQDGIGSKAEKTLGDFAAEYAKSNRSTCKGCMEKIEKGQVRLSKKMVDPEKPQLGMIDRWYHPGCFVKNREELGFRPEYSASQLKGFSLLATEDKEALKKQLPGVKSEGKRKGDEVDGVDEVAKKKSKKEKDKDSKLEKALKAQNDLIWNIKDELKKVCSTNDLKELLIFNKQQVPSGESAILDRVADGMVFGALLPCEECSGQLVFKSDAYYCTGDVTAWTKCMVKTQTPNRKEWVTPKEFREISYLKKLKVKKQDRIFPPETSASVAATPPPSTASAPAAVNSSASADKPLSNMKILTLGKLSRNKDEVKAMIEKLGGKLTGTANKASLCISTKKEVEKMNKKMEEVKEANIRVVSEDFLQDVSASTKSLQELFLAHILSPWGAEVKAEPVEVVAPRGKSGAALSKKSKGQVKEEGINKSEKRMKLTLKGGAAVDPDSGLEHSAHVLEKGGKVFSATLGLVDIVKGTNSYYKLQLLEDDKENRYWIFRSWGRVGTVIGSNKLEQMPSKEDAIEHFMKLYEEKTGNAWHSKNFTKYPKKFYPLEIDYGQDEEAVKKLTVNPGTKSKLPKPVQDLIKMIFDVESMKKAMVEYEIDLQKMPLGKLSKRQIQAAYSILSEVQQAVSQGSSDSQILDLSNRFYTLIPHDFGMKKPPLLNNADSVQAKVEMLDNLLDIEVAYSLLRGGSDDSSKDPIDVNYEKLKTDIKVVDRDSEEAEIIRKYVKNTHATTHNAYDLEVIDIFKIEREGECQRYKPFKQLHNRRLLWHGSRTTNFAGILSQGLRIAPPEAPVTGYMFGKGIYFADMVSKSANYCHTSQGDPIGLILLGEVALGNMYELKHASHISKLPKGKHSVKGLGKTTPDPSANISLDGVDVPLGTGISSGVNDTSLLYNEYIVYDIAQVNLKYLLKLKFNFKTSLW
Voltage-gated inwardly rectifying potassium channel KCNH2, sequence (Q12809 whole entry): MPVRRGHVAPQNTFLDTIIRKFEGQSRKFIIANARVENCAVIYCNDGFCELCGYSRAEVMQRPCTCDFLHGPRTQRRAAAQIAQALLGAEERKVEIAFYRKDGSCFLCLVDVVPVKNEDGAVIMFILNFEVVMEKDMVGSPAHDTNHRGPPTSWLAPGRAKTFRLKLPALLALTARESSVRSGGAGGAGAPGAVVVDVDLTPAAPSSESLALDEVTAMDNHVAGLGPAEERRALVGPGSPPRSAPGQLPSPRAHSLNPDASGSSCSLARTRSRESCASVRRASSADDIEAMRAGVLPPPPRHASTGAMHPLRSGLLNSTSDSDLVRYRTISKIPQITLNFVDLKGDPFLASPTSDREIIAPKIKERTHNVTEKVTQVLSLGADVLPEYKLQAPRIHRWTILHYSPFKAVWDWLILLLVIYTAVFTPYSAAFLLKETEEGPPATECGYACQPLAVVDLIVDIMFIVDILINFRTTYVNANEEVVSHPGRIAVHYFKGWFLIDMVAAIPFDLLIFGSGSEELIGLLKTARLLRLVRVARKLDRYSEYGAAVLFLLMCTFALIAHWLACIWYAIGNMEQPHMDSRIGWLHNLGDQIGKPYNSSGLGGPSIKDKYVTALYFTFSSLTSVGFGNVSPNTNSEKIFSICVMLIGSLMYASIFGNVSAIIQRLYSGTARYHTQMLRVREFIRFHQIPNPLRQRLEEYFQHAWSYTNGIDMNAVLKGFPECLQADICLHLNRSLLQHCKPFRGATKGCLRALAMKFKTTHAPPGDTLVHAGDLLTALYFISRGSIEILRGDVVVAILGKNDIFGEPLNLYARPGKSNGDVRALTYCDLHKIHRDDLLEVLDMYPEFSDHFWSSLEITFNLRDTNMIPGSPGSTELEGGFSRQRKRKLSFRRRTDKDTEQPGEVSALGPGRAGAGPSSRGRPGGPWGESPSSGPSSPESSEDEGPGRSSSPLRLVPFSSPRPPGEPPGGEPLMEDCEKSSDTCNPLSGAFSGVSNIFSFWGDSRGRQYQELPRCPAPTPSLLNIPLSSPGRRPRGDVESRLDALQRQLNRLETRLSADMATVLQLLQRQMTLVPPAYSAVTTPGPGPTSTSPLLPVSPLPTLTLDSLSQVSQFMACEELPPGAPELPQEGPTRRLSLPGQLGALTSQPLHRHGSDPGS
CYP3A4, sequence (P08684 whole entry): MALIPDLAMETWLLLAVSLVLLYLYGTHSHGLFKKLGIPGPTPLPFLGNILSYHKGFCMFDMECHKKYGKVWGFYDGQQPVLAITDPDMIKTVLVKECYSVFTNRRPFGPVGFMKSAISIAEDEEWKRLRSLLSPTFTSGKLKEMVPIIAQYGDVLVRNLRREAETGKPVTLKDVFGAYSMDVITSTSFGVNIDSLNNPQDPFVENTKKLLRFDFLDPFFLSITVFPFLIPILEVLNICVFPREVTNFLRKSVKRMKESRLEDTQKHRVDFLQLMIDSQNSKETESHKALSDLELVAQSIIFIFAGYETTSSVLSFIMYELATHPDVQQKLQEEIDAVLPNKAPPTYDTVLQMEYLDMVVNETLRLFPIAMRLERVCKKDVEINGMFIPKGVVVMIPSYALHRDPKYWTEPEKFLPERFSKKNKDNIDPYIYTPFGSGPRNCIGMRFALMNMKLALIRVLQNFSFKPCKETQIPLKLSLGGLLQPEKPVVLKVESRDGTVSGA

Row | Compound | CC50 [1] [nM] | IC50 [2] [nM] | CC50 [3] [µM] | further results
1 | Cc1c(Cc2ccc(F)c(C(=O)N3CCN(C(=O)C4(NCC5CC5)CCCC4)CC3)c2)n[nH]c(=O)c1C | 71 | 2.4 | 2.1 | 
2 | CNC1(C(=O)N2CCN(C(=O)c3cc(Cc4n[nH]c(=O)c(C)c4C)ccc3F)CC2)CC1 | 240 |  | > 5 | 
3 | CCNC1(C(=O)N2CCN(C(=O)c3cc(Cc4n[nH]c(=O)c(C)c4C)ccc3F)CC2)CCCC1 | 91 | 3.1 | 4 | 
4 | Cc1c(Cc2ccc(F)c(C(=O)N3CCN(C(=O)[C@]4(Cc5ccc(F)cc5)CCCN4)CC3)c2)n[nH]c(=O)c1C | 15 | 2.5 | 3.3 | 
5 | Cc1c(Cc2ccc(F)c(C(=O)N3CCN(C(=O)C4(C)CCCO4)CC3)c2)n[nH]c(=O)c1C (stereo not given) | 380 | 2.8 | 11 | 
6 | CCN1CCCC12CCN(C(=O)c1cc(Cc3n[nH]c(=O)c(C)c3C)ccc1F)CC2 | 170 | 9.7 | > 5 | 
7 | Cc1c(Cc2ccc(F)c(C(=O)N3CCN(C(=O)C4(C)CCCCN4)CC3)c2)n[nH]c(=O)c1C (stereo not given) | 2000 | 12 | > 20 | 
8 | Cc1c(Cc2ccc(F)c(C(=O)N3CCN(C(=O)[C@H]4CCCN4)CC3)c2)n[nH]c(=O)c1C | 220 | 2.7 | > 10 | 
9 | Cc1c(Cc2ccc(F)c(C(=O)N3CCN(C(=O)C4(C)CCCN4)CC3)c2)n[nH]c(=O)c1C (stereo not given) | 90 | 2.8 | > 5 | microsomal CLint [4]: < 1 µL/min/mg; bioavailability [5]: < 3%; Ratio [6]: 30; dose excreted at 72 h [7]: 82%; dose excreted at 72 h [8]: 3%; microsomal CLint [9]: < 1 µL/min/mg; clearance [10]: 38 mL/min/kg
10 | Cc1c(Cc2ccc(F)c(C(=O)N3CCC4(CCCN4C)CC3)c2)n[nH]c(=O)c1C | 100 | 4.5 | > 5 | 
11 | Cc1c(Cc2ccc(F)c(C(=O)N3CCN(C(=O)[C@@]4(Cc5ccc(F)cc5)CCCN4)CC3)c2)n[nH]c(=O)c1C | 290 | 4.2 | 15 | 
12 | CNC(C)(C)C(=O)N1CCN(C(=O)c2cc(Cc3c[nH]c(=O)c4cc(Cl)c(Cl)n34)ccc2F)CC1 | 53 | 2 | > 5 | microsomal CLint [4]: 122 µL/min/mg; inhibition at 10 µM [11]: 25%; IC50 [12]: 11 µM; Ratio [6]: >100; Activity [13]: 14%; clearance [10]: > 200 mL/min/kg
13 | C=CCC1(C(=O)N2CCN(C(=O)c3cc(Cc4n[nH]c(=O)c(C)c4C)ccc3F)CC2)CCCN1 (stereo not given) | 31 | 1.8 | 19 | 
14 | Cc1c(Cc2ccc(F)c(C(=O)N3CCN(C(=O)[C@]4(C)CCCN4)CC3)c2)n[nH]c(=O)c1C | 780 | 3.8 | > 40 | 
15 | Cc1c(Cc2ccc(F)c(C(=O)N3CCN(C(=O)C4(Cc5ccccc5)CCCN4)CC3)c2)n[nH]c(=O)c1C (stereo not given) | 53 | 3.3 | > 5 | 
16 | Cc1c(Cc2ccc(F)c(C(=O)N3CCC4(CCCN4)CC3)c2)n[nH]c(=O)c1C | 49 | 2.6 | > 5 | microsomal CLint [4]: < 1 µL/min/mg; dose excreted at 24 h [14]: 37%; half-life [15]: 222 min; Vd [16]: 6.7 L/kg; microsomal CLint [9]: < 1 µL/min/mg; clearance [10]: 57 mL/min/kg
17 | Cc1c(Cc2ccc(F)c(C(=O)N3CCN(C(=O)C4CCNC4)CC3)c2)n[nH]c(=O)c1C (stereo not given) | > 5000 | 3.9 | > 5 | Activity [17]: inactive

Row | Compound | CC50 [1] [nM] | IC50 [2] [nM] | CC50 [3] [µM] | further results
18 | CCC1(C(=O)N2CCN(C(=O)c3cc(Cc4n[nH]c(=O)c(C)c4C)ccc3F)CC2)CCCN1 (stereo not given) | 24 | 3.8 | 16 | microsomal CLint [4]: 6 µL/min/mg; bioavailability [5]: < 3%; microsomal CLint [9]: 13 µL/min/mg
19 | Cc1c(Cc2ccc(F)c(C(=O)N3CCN(C(=O)[C@@]4(C)CCN4)CC3)c2)n[nH]c(=O)c1C | 78 | 3.1 | > 40 | microsomal CLint [4]: < 1 µL/min/mg; dose excreted at 24 h [14]: 11%; bioavailability [5]: < 3%; microsomal CLint [9]: 3 µL/min/mg
20 | O=C(c1cc(Cc2c[nH]c(=O)c3cc(Cl)c(Cl)n23)ccc1F)N1CCC2(CCCN2)CC1 | 48 | 2.5 | > 5 | microsomal CLint [4]: 65 µL/min/mg; IC50 [12]: 12 µM; inhibition at 10 µM [18]: 35%; Ratio [6]: >100; clearance [10]: 130 mL/min/kg
21 | Cc1c(Cc2ccc(F)c(C(=O)N3CCN(C(=O)C4(Nc5ccccc5)CCCC4)CC3)c2)n[nH]c(=O)c1C | 130 | 3.9 | 0.87 | 
22 | Cc1c(Cc2ccc(F)c(C(=O)N3CCN(C(=O)C4(Cc5ccc(F)cc5)CCCN4)CC3)c2)n[nH]c(=O)c1C (stereo not given) | 9.1 | 3.6 | 2.7 | inhibition at 10 µM [11]: 73%
23 | Cc1c(Cc2ccc(F)c(C(=O)N3CCN(C(=O)C4(NCC5CC5)CCCCC4)CC3)c2)n[nH]c(=O)c1C | 170 | 3.5 | 1.9 | 
24 | Cc1c(Cc2ccc(F)c(C(=O)N3CCC4(CCN4)CC3)c2)n[nH]c(=O)c1C | > 5000 | 4.6 | > 5 | 
25 | Cc1c(Cc2ccc(F)c(C(=O)N3CCN(C(=O)[C@@H]4CCCN4)CC3)c2)n[nH]c(=O)c1C | 3000 | 3.1 | > 10 | 
26 | Cc1c(Cc2ccc(F)c(C(=O)N3CCN(C(=O)C4(N5CCCC5)CCCC4)CC3)c2)n[nH]c(=O)c1C | 89 | 2.7 | 1.5 | 
27 | CNC1(C(=O)N2CCN(C(=O)c3cc(Cc4n[nH]c(=O)c(C)c4C)ccc3F)CC2)CCCC1 | 81 | 2.7 | > 5 | 
28 | CNC(C)(C)C(=O)N1CCN(C(=O)c2cc(Cc3n[nH]c(=O)c(C)c3C)ccc2F)CC1 | 280 | 3.7 | > 5 | microsomal CLint [4]: 7 µL/min/mg; microsomal CLint [9]: 10 µL/min/mg; clearance [10]: 64 mL/min/kg
29 | Cc1c(Cc2ccc(F)c(C(=O)N3CCN(C(=O)C4(NCC5CC5)CCC4)CC3)c2)n[nH]c(=O)c1C | 24 | 3.2 | 0.45 | 
30 | Cc1c(Cc2ccc(F)c(C(=O)N3CCC4(CCNC4)CC3)c2)n[nH]c(=O)c1C | > 5000 | 4.7 | > 5 | 
31 | Cc1c(Cc2ccc(F)c(C(=O)N3CCN(C(=O)C4(N(C)C)CC4)CC3)c2)n[nH]c(=O)c1C | 350 | 5.7 | 7.7 | 
32 | Cc1c(Cc2ccc(F)c(C(=O)N3CCN(C(=O)C(C)(C)N(C)C)CC3)c2)n[nH]c(=O)c1C | 360 | 1.8 | > 2.5 | 
33 | Cc1c(Cc2ccc(F)c(C(=O)N3CCN(C(=O)[C@@]4(C)CCCN4)CC3)c2)n[nH]c(=O)c1C | 45 | 1.3 | > 5 | Ratio [6]: 100
